Where two headings read alike, the source gives them in different places.
Columns and labels:
[1] = Pharmacokinetic study in rats after oral administration of JDR or gemcitabine; assay type: in vivo; settings: male, Wistar, rat, plasma, 50 mg/kg
Summary of the method: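 Twelve male Wistar rats (180–220 g) were fasted 12 h and randomized into two groups (n = 6). Each received one oral dose: prodrug at gemcitabine-equivalent 50 mg/kg or parent drug 50 mg/kg. Blood was drawn at 0.083–48 h (prodrug) or 0.25–24 h (parent) into heparinized THU-treated tubes and spun 3000 × g 15 min; plasma was kept at −80 °C. Analysis was UPLC–MS/MS MRM, with noncompartmental parameters.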

[2] = assay type: in vitro ADME, rat; settings: for Concentration founded: n = 3
Summary of the method: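 QC samples (n = 3) were spiked into THU-pretreated rat plasma at low, mid and high levels: 15, 125, 3200 ng/ml prodrug and 12, 125, 3200 ng/ml parent drug. 50 µl plasma was protein-precipitated with methanol plus didanosine IS and centrifuged. Extracts were held in the autosampler at 10 °C for 8 h before UPLC–MS/MS. Read-outs were found concentration and relative error.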

Q: Which results are given for Nc1ccn([C@@H]2O[C@H](CO)[C@@H](O)C2(F)F)c(=O)n1 [Gemcitabine]?
A: Cmax [1]: 1180 ± 47.1 ng/mL; Tmax [1]: 1.5 ± 0.9 h; half-life [1]: 157 ± 66 min; RE% ([2]; autosampler rack at 10 °C for 8 h, High QC): −6.4%; RE% ([2]; autosampler rack at 10 °C for 8 h, Low QC): 0.9%; RE% ([2]; autosampler rack at 10 °C for 8 h, Mid QC): 9.1%; RE% ([2]; rat plasma, bench-top (20 °C for 1 h), High QC): −8.9%; Concentration founded ([2]; rat plasma, bench-top (20 °C for 1 h), High QC (added 3200.00 ng/ml)): 2915.15 ± 95.7 ng/mL; RE% ([2]; rat plasma, bench-top (20 °C for 1 h), Low QC): −4.8%; RE% ([2]; rat plasma, bench-top (20 °C for 1 h), Mid QC): 7.8%; Concentration founded ([2]; rat plasma, bench-top (20 °C for 1 h), Mid QC (added 125.00 ng/ml)): 134.78 ± 1.6 ng/mL; RE% ([2]; rat plasma, freezing at -80 °C for 2 months, High QC): −0.1%; RE% ([2]; rat plasma, freezing at -80 °C for 2 months, Low QC): −2.1%; RE% ([2]; rat plasma, freezing at -80 °C for 2 months, Mid QC): 4.3%; Concentration founded ([2]; rat plasma, freezing at -80 °C for 2 months, Mid QC (added 125.00 ng/ml)): 130.38 ± 10.6 ng/mL; RE% ([2]; rat plasma, three freeze/thaw cycles (-80 to 20 °C), High QC): −7.3%; RE% ([2]; rat plasma, three freeze/thaw cycles (-80 to 20 °C), Low QC): −2.0%; RE% ([2]; rat plasma, three freeze/thaw cycles (-80 to 20 °C), Mid QC): 7.4%

Reference: publication PMC7032160 (Asian Journal of Pharmaceutical Sciences, 2017)
